UPR CHOP act – apoptotic UPR (CHOP) activation; CHO-CHOP luciferase reporter, luminescence; percent of tunicamycin response over DMSO baseline; activation, % at 10 µM; 330,000 tested, 0.34% active; AID 449763;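 active means at 10 µM dose, activation of 40% or more, normalized to positive control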;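 further: 100% = tunicamycin at 10 µg/mL and 0% = DMSO alone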
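System: CHO-CHOP luciferase reporter cell line | Buffer or medium: F12 medium containing 10% fetal bovine serum | Doses: One dose, 10 µM in 0.5% DMSO | Times: 6 h compound exposure at 37 °C after overnight seeding | Signal: Luciferase luminescence | Read-out: % activation vs tunicamycin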
CHOP inh – blocks CHOP induction under ER stress; inhibition, % at 10 µM; CHO-K1 CHOP-promoter luciferase, tunicamycin-induced, 15-18 h; AID 2732; 220,000 tested, 3.8% active;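 active means compounds that reduced the stress-induced luciferase reporter signal by more than about 70% of percent inhibition, limit read from the data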;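 further: 0% = tunicamycin plus vehicle and 100% = wells without tunicamycin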
UPR XBP1 act – activators of adaptive arm of unfolded protein response (XBP1); CHO-XBP1 luciferase reporter, IRE1-XBP1 UPR activation, luminescence; percent of tunicamycin response, DMSO as zero; activation, % at 20 µM; 330,000 tested, 0.33% active;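 active means versus positive control, 20 µM dose yields 30% or more activation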;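 further: 100% = tunicamycin at 10 µg/mL and 0% = DMSO only wells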
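Material: IRE1-XBP1 luciferase reporter CHO line / Quantity: one thousand reporter cells per well / Buffer or medium: F12 with 10% serum / Compound: 20 µM single concentration, DMSO 1% / Times: 6 h treatment, 37 °C / Detection: Steady-Glo luciferase glow luminescence, 10 min after reagent addition / Benchmarks: tunicamycin high, DMSO low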
A1 inh – inhibitors of the anti-apoptotic protein A1, read as caspase activation. MEF A1-2A-BIM cells, Caspase-Glo 3/7 luminescence, 3 h; percent of clofoctol response, vehicle zero. 330,000 tested, 0.066% active. caspase activation, % (no concentration beside the values);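 active means over half of replicate activation scores above 10%, or exactly half above 10 with the replicate mean above 10; inconclusive means replicate mean below 10 yet half the replicates above 10; inactive means over half of replicates below 10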
CHOP UPR conf – confirmation of apoptotic unfolded protein response (CHOP) activators; CHO-CHOP cells, CHOP-luciferase reporter luminescence; percent of tunicamycin response, DMSO as zero; shares compounds with UPR CHOP act; 1,000 tested, 64% active; activation, % at 10 µM; in the data active means activation above about 33%;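 further: 0% = DMSO wells and 100% = tunicamycin 10 µg/mL wells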
UPR XBP1 confirm – confirmation of adaptive unfolded protein response (XBP1) activators; 1,000 tested, 63% active; AID 485299; shares compounds with UPR XBP1 act; CHO-XBP1 IRE1-XBP1 luciferase reporter, luminescence; activation, % at 20 µM;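 active means reporter signal at least 30% of the positive control's activation in two or more of four replicate wells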;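 further: plate controls were DMSO negative control for no effect and tunicamycin 10 µg/mL positive control for full effect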
An asterisk follows results filed as active; ? = inconclusive; . = not tested or not shown. The sample as a whole holds a higher share of hits than the screen did.

SMILES	UPR CHOP act	CHOP inh	UPR XBP1 act	A1 inh	CHOP UPR conf	others
CCOC(=O)C1CCCN(S(=O)(=O)Cc2ccccc2Cl)C1 (configuration not stated)	-1	.	-3	0	.
Cc1csc(NC(=O)CSc2nc3ccccc3c3c2CCCC3)n1	-1	53	0	-1	.
O=C1c2ccccc2C(=O)N1c1cccc(-c2nc3ccccc3o2)c1	0	60	-4	1	.
CC1C/C(=N\NC(=O)CCc2ccc(S(=O)(=O)N3CCOCC3)cc2)CC(C)(C)C1 (configuration not stated)	-2	10	2	3	.
O=C1c2ccccc2C(=O)N1/N=C/c1ccc(O)c(O)c1	54*	70*	72*	1	18	UPR XBP1 confirm=37*
C=CCNCCOCCOc1ccc(Cl)cc1C(C)(C)C	1	4	2	0	.
O=C(Nc1ccc(S(=O)(=O)N2CCOCC2)cc1)c1ccc([N+](=O)[O-])s1	68*	.	4	1	4
Cc1ccc2c(c1)C(=O)C(=O)N2Cc1ccc(F)cc1	1	.	7	2	.
O=C(NCC1CCCN1S(=O)(=O)c1cccs1)c1ccc(Cl)cc1 (configuration not stated)	1	.	-2	0	.
O=C(CSc1ccc2ccccc2c1)NCCc1ccc(O)c(O)c1	55*	-113	11	3	46*
CCOC(=O)CSc1nc(NCc2ccco2)c2ccccc2n1	0	26	1	0	.
COc1ccc(NC(=O)Cn2nnc(-c3ccccc3NS(=O)(=O)c3ccccc3)n2)cc1	3	69	-1	0	.
O=C(O)CC1CCC(=C(Cl)Cl)C1 (configuration not stated)	46*	79*	-6	0	65*
Cn1cc(/C=C2\SC(=O)NC2=S)c2ccccc21	51*	40	17	0	67*
O=c1c2c3c(sc2ncn1/N=C/c1ccc([N+](=O)[O-])o1)CCCC3	213*	57	-9	0	195*
CCOC(=O)Cc1csc(/N=C/c2c(O)n(-c3ccc(C)c(C)c3)c(=O)c3ccccc23)n1	66*	59	95*	22*	63*	UPR XBP1 confirm=155*
CC(C)Oc1ccc(C(=O)Nc2ccc(NC(=O)c3ccco3)c(Cl)c2)cc1	1	9	1	0	.
CN(c1ccccc1)S(=O)(=O)c1cccc(C(=O)NCCc2ccc(O)c(O)c2)c1	93*	-91	97*	0	82*	UPR XBP1 confirm=64*
CCOC(=O)/C(=N\Nc1ccc(C(C)=O)cc1)c1csc(Nc2ccccc2)n1	7	46	46*	0	.	UPR XBP1 confirm=94*
CCCCCCCC(=O)Nc1ccc(C(=O)N/N=C/c2cccc([N+](=O)[O-])c2)cc1	193*	66	237*	0	183*	UPR XBP1 confirm=145*
Cc1ccccc1C(=O)N1CCC(C(=O)Nc2ccc(S(=O)(=O)N3CCCC3)cc2)CC1	0	35	-3	2	.
O=C(COc1ccc(/C=N/NC(=O)c2cc3ccccc3o2)cc1Br)Nc1ccccc1	275*	-21	107*	27*	58*	UPR XBP1 confirm=45*
Cc1ccc2c(c1)[nH]c1c(=O)n(CCN3CCNCC3)cnc12	.	67	.	.	.
O=CC1=C(c2ccccc2)Oc2ccccc2O1	67*	.	37*	3	72*	UPR XBP1 confirm=33*
COc1ccc(OC)c(/C=C/C(=O)N2C(=O)c3cccc(N)c3C2=O)c1	53*	90*	2	0	62*
SMILES	UPR CHOP act	CHOP inh	UPR XBP1 act	A1 inh	CHOP UPR conf	others
COc1ccc(CCNS(=O)(=O)c2ccc3c(c2)CC(C)N3C(C)=O)cc1OC (configuration not stated)	-1	0	-1	1	.
Nc1n[nH]c(CCCO)n1	-1	25	-1	0	.
CCCCCCCCCn1c2c(c(=N)c3c1CCC3)CCC2	57*	.	23	-1	43*
Nc1nc(Nc2ccccc2F)nc(NCc2ccco2)c1[N+](=O)[O-]	2	20	11	-2	.
c1ccc(-c2noc(CSc3nnc(Cc4cccs4)n3-c3ccccc3)n2)cc1	1	14	0	3	.
Cc1ccc(CNC(=O)c2ccc(N3CCCC3=O)cc2)cc1	-2	-7	1	0	.
Cc1cc2c(c(SCC(=O)Nc3ccc(C)c(C)c3)n1)C(=O)OC2	0	-1	3	1	.
O=C(CN1C(=O)/C(=C/c2ccccc2)SC1=S)Nc1cccnc1	-2	28	-1	0	.
Cc1ccn2cc(-c3ccc(O)c(O)c3)nc2c1	120*	.	-4	-6	57*
COc1cc([C@H]2c3[nH]c4ccccc4c3C[C@H]3C(=O)N4[C@@H](c5cc(OC)c(OC)c(OC)c5)c5[nH]c6ccccc6c5C[C@H]4C(=O)N23)cc(OC)c1OC	88*	96*	153*	0	109*	UPR XBP1 confirm=118*
O=C(N/N=C/c1cccc([N+](=O)[O-])c1)c1cc2c(ccc3ccccc32)o1	104*	-29	40*	0	77*	UPR XBP1 confirm=16
CCCOc1ccc(CSCCNC(=S)Nc2ccccc2)cc1	1	67	-1	0	.
NC(=O)C1CCN(C(=O)c2ccc(Oc3cc(Cl)cc(Cl)c3)o2)CC1	-2	10	0	0	.
C[C@@H]1COC(=O)[C@H](NC(=O)OCC2c3ccccc3-c3ccccc32)C/C=C\C[C@@H](CC(=O)N(CCO)Cc2ccccc2)C(=O)N1	0	.	-2	0	.
COc1cc(C(=O)Nc2c(C(=O)N3CCOCC3)oc3ccccc23)cc(OC)c1OC	0	.	-2	0	.
Cc1cc(C(=O)CCl)c(C)n1Cc1ccco1	99*	-143	-1	-2	236*
CCn1cc(CN2CCN(Cc3ccc(OC)c(C)c3C)C(CCO)C2)c(C)n1 (configuration not stated)	-2	-18	0	0	.
Cc1ccc(F)cc1N=Cc1c(O)c2ccccc2oc1=O	148*	.	76*	2	131*	UPR XBP1 confirm=141*
CC(=O)n1cc(C(C[N+](=O)[O-])SCCN)c2ccccc21 (configuration not stated)	138*	-1	5	2	-4
C=CCn1c(=O)[nH]c2cc(C(=O)N3CCN(c4cccc(Cl)c4)CC3)ccc2c1=O	-2	60	2	2	.
Cc1ccc(C(=O)Cn2c(C(=O)/C=C/c3ccccc3)nc3ccccc32)cc1	249*	27	32*	0	325*	UPR XBP1 confirm=46*
Cc1ccc(-c2nn(-c3ccccc3)cc2/C=C/C(=O)Nc2nccs2)cc1	45*	93*	50*	2	13	UPR XBP1 confirm=26
